OX1R antag-1: antagonists of human orexin 1 receptor; O43613; CHO/OX1R cells, Fluo-8 calcium fluorescence, orexin A; inhibition, % at 5 µM; hit rate 0.43% among 330,000; AID 434989;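 active = inhibition above its plate's threshold, mean inhibition of all tested compounds on the plate plus 3 SD, cut at about 37% in these data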;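 also: 0% = orexin A challenge wells and 100% = SB-334867-A antagonist wells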
EP2 mod: modulates human prostaglandin E2 receptor EP2 signaling; P43116; EP2-expressing cells, cAMP HTRF FRET, PGE2 co-stimulation; induction, % at 25 µM; hit rate 0.83% among 260,000; AID 940;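 active = compounds whose cAMP rise, as percent of the full-agonist control response, exceeds 60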;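 also: rat C6 glioma line stably carrying human EP2 under a CMV promoter; the protocol text gives 20 µM as final concentration; 100% = response of wells given 1 µM PGE2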
Target sequence (P43116 whole entry, looked up): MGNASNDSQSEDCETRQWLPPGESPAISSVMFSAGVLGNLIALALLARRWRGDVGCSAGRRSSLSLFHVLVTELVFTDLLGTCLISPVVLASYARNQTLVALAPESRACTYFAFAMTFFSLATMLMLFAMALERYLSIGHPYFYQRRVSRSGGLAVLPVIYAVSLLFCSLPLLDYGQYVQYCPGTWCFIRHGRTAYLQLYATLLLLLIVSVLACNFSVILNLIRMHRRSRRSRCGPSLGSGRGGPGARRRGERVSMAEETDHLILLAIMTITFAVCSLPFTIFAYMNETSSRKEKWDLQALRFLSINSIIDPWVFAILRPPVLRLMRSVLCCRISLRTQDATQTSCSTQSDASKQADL
GPR7 antag: blocks human GPR7 receptor signaling. P48145. GPR7-expressing cells, fluorescence antagonist assay. inhibition, % at 4.4 µM. hit rate 1.1% among 290,000; in the data active = inhibition above about 16%, passing the limit was not always enough;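 also: cells stimulated with the agonist NPW; 0% = agonist with vehicle and 100% = vehicle without agonist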
Target sequence (P48145 whole entry, looked up): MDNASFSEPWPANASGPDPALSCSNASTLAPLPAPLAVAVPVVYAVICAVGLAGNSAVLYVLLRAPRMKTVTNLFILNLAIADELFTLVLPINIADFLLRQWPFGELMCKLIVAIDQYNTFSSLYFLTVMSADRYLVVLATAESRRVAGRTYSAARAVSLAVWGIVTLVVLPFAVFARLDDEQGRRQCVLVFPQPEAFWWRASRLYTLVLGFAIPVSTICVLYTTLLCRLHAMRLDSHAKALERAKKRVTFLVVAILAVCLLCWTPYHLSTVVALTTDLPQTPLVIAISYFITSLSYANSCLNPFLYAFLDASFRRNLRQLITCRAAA
PGE2 EP2 inh: inhibitors of human EP2 prostaglandin E2 receptor; inhibition, % at 25 µM; C6 glioma cells expressing human EP2, cAMP TR-FRET; cells stimulated with saturating PGE2; AID 1422; P43116; hit rate 0.52% among 260,000;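 active = percent inhibition above 40 after rounding to a whole number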;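 also: rat C6 glioma host cells with rolipram phosphodiesterase inhibitor present; the protocol text gives 20 µM as final concentration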
CHO parental Ca: signal in parental CHO cells, OX1R antagonist counter-screen; parental CHO-K1, ATP-induced calcium, Fluo-8 fluorescence; inhibition, % at 5.6 µM; hit rate 0.63% among 330,000; AID 463079;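 active = inhibition above that plate's mean sample inhibition plus 3 SD, cut at about 26% in these data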;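 also: 0% = ATP-challenged DMSO wells and 100% = DMSO wells without ATP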
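Test system: parental CHO cells; detection: calcium-sensitive Fluo-8 fluorescence; evaluation: percent inhibition of calcium signal; also added: ATP as calcium-mobilizing challenge; repeats: one well per compound; control set: ATP-challenged DMSO wells low, unchallenged DMSO wells high; compound: single nominal dose of 5.6 µM per compound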
OX1R antag-2: antagonists of human orexin 1 receptor (OX1R). OX1R-expressing cells, FRET antagonist read-out. inhibition, % at 6.6 µM. AID 485270. hit rate 1.8% among 330,000; in the data active = inhibition mostly above about 38%, no sharp cut-off; inactive = mostly below about 40%;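 also: 0% = agonist challenge alone and 100% = reference antagonist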
GPR7 antag conf: confirmation of human GPR7 antagonists; GPR7-expressing cells, calcium fluorescence antagonist mode; AID 1952; shares compounds with GPR7 antag; inhibition, % at 4.4 µM; hit rate 52% among 2,400; in the data active = inhibition above about 24%;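 also: stimulated with the GPR7 agonist NPW; 0% = agonist plus vehicle and 100% = vehicle alone without agonist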
MCHR1 antagonist: MCHR1 (human) antagonism in GPR7 counter-screen | inhibition, % at 4.4 µM | MCHR1-expressing cells, fluorescence antagonist assay | shares compounds with GPR7 antag | hit rate 62% among 2,400; in the data active = inhibition above about 22%;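 also: 0% = vehicle with agonist and 100% = vehicle without agonist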
Numbers without * were called inactive. Only some compounds are listed: those with a hit (about 3.7% of all), similar ones and a draw of the others.

How did CNCC(O)Cn1c(C(F)(F)F)nc2ccccc21 (stereo unspecified) do in these assays?
OX1R antag-1: -20; EP2 mod: -23; GPR7 antag: 31*; PGE2 EP2 inh: 9; CHO parental Ca: -18; OX1R antag-2: 20; GPR7 antag conf: -6; MCHR1 antagonist: 19

What do the screens show for `CCn1c(CNC(=O)c2ccccc2F)cc2cc(C)ccc21`?
GPR7 antag: 0

Results for Cc1ccc(S(=O)(=O)N2CCOCC2)cc1NC(=O)CN1CCC(Cc2ccccc2)CC1 ?
OX1R antag-1: -23; EP2 mod: 32; GPR7 antag: 37*; PGE2 EP2 inh: 5; CHO parental Ca: -23; OX1R antag-2: 18; GPR7 antag conf: 25*; MCHR1 antagonist: 38*

What do the screens show for `Cc1cccnc1Nc1ncnc(N)c1[N+](=O)[O-]`?
OX1R antag-1: -7; EP2 mod: 14; GPR7 antag: -1; PGE2 EP2 inh: 2; CHO parental Ca: 1; OX1R antag-2: 13

Results for CCCc1ccc(C(C)NC(=S)NCc2ccc(F)cc2)cc1 (stereo unspecified) ?
OX1R antag-1: 25; GPR7 antag: 59*; CHO parental Ca: 33*; OX1R antag-2: 10; GPR7 antag conf: 79*; MCHR1 antagonist: 93*

What do the screens show for `COc1ccc(/C=C/C(=O)Nc2ccc(OC)nc2)cc1`?
OX1R antag-1: -4; EP2 mod: -18; GPR7 antag: 0; PGE2 EP2 inh: 4; CHO parental Ca: -1; OX1R antag-2: 10

How did CCc1nc2ccc(C(=O)Nc3nnc(C)s3)cc2nc1CC do in these assays?
OX1R antag-1: -14; EP2 mod: -24; GPR7 antag: -7; PGE2 EP2 inh: 7; CHO parental Ca: -20; OX1R antag-2: 16

How did CC1CCCN(C(=O)CN2C(=O)c3ccccc3C2=O)C1 (stereo unspecified) do in these assays?
OX1R antag-1: -23; EP2 mod: 25; GPR7 antag: -7; PGE2 EP2 inh: 2; CHO parental Ca: -5; OX1R antag-2: 20

Results for Cc1onc(-c2cccc(Cl)c2Cl)c1C(=O)O/N=C(\N)c1ccc([N+](=O)[O-])o1 ?
OX1R antag-1: -23; EP2 mod: -35; GPR7 antag: 31*; PGE2 EP2 inh: 16; CHO parental Ca: -2; OX1R antag-2: 28; GPR7 antag conf: 45*; MCHR1 antagonist: 55*

How did CCOc1ccc(CCNC(=O)CCc2nnc3ccc(N4CCOCC4)nn23)cc1OCC do in these assays?
OX1R antag-1: 8; GPR7 antag: 30*; CHO parental Ca: 1; OX1R antag-2: 8; GPR7 antag conf: 1; MCHR1 antagonist: 4

How did Cc1nn2c(NCCCN(C)C)c3c(nc2c1-c1ccccc1)CCCC3 do in these assays?
OX1R antag-1: -19; EP2 mod: -40; GPR7 antag: 30*; PGE2 EP2 inh: 5; CHO parental Ca: -18; OX1R antag-2: 4; GPR7 antag conf: 18; MCHR1 antagonist: 23*

How did Nc1cccc(-c2nc3ccc(C(=O)c4ccccc4)cc3[nH]2)c1 do in these assays?
OX1R antag-1: 0; GPR7 antag: 43*; CHO parental Ca: 5; OX1R antag-2: 30; GPR7 antag conf: 27*; MCHR1 antagonist: 63*

Results for Cc1nc(C)c(C(=O)Nc2ccccc2)s1 ?
OX1R antag-1: -13; EP2 mod: 11; GPR7 antag: 22*; PGE2 EP2 inh: 13; CHO parental Ca: -5; OX1R antag-2: 19; GPR7 antag conf: 3; MCHR1 antagonist: -5

How did N#Cc1cc2ccccc2n2nnnc12 do in these assays?
OX1R antag-1: -11; GPR7 antag: -3; CHO parental Ca: -4; OX1R antag-2: 40

What do the screens show for `CCCCN(CC(=O)Nc1c(C)cccc1CC)C(=O)SCC`?
OX1R antag-1: -10; EP2 mod: 26; GPR7 antag: 36*; PGE2 EP2 inh: 17; CHO parental Ca: -22; OX1R antag-2: 23; GPR7 antag conf: 39*; MCHR1 antagonist: 30*

Results for N#Cc1nc(COc2ccc(F)cc2)oc1N1CCC(Cc2ccccc2)CC1 ?
OX1R antag-1: -31; EP2 mod: -12; GPR7 antag: 30*; CHO parental Ca: 9; OX1R antag-2: 10; GPR7 antag conf: 48*; MCHR1 antagonist: 47*

Results for Cc1ccc(C(=O)N2CCc3ccccc32)o1 ?
OX1R antag-1: -2; EP2 mod: -38; GPR7 antag: -8; PGE2 EP2 inh: 4; CHO parental Ca: -8; OX1R antag-2: 21

How did Cc1cc(C(=O)Cn2nnc(-c3ccc(Cl)cc3)n2)c(C)n1CC1CCCO1 (stereo unspecified) do in these assays?
OX1R antag-1: 41; EP2 mod: -4; GPR7 antag: -8; PGE2 EP2 inh: 5; CHO parental Ca: 0; OX1R antag-2: 18

How did O=C(CSC1=NS(=O)(=O)c2ccccc21)Nc1ccccc1 do in these assays?
OX1R antag-1: -1; EP2 mod: -20; GPR7 antag: -3; PGE2 EP2 inh: 17; CHO parental Ca: -5; OX1R antag-2: -8

How did O=c1[nH]c(=O)c2nnc(N/N=C/c3ccccc3F)nc2[nH]1 do in these assays?
OX1R antag-1: -1; EP2 mod: 21; GPR7 antag: -10; PGE2 EP2 inh: 8; CHO parental Ca: -4; OX1R antag-2: 38

Results for COc1ccc(OC)c([C@@H]2CN(Cc3ccccc3)C[C@H]2NC(=O)C2CC2)c1 ?
EP2 mod: -15; PGE2 EP2 inh: 5

What do the screens show for `O=C(c1ccc(COc2ccccc2Br)o1)N1CCCCCC1`?
OX1R antag-1: -2; EP2 mod: 42; GPR7 antag: 4; PGE2 EP2 inh: 10; CHO parental Ca: -9; OX1R antag-2: 3

How did O=C(NCCCN1CCOCC1)c1ccccc1N1C(=O)[C@@H]2Cc3c([nH]c4ccccc34)C(c3cccc(Cl)c3)N2C1=O (stereo partly specified) do in these assays?
OX1R antag-1: -17; GPR7 antag: 27*; CHO parental Ca: -8; OX1R antag-2: 2; GPR7 antag conf: 25*; MCHR1 antagonist: 35*

Results for CCCN(C(=O)c1ccc2c(SCC(=O)O)c3c(nc2c1)CCC3)c1cccc(C)c1 ?
OX1R antag-1: -1; GPR7 antag: -5; CHO parental Ca: 4; OX1R antag-2: 32

Results for O=[N+]([O-])c1ccc(S(=O)(=O)Cc2ccccc2)c([N+](=O)[O-])c1 ?
EP2 mod: 11; PGE2 EP2 inh: 12

How did CC1(C)CC(=O)C/C(=N/NC(=O)COc2ccc3ccccc3c2Br)C1 do in these assays?
OX1R antag-1: -7; GPR7 antag: 104*; CHO parental Ca: -19; OX1R antag-2: 1; GPR7 antag conf: -1; MCHR1 antagonist: 1

Results for O=C(CN(c1ccc(Br)cc1)S(=O)(=O)c1ccc(Cl)c([N+](=O)[O-])c1)NCCc1ccccc1 ?
OX1R antag-1: -21; EP2 mod: 26; GPR7 antag: -10; PGE2 EP2 inh: 5; CHO parental Ca: -14; OX1R antag-2: 25
